Screening results: PubChem BioAssay, several laboratories
Lmaj promast – reduces viability of Leishmania major promastigotes. inhibition, % at 10 µM. 200,000 tested, 9% active. AID 1063. resazurin fluorescence viability;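 also: promastigotes grown with compound for 44 hours at 28 °C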
Diaph inh CS – inhibits diaphorase or chemically oxidizes, flagging diaphorase assay artifacts; 190,000 tested, 0.69% active; diaphorase resazurin-to-resorufin fluorescence, NADH, 16 min; bacterial (C. kluyveri) enzyme, not human; AID 1217; inhibition, % at 20 µM;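 active = primary screen inhibition at 20 µM above a set limit, cut at about 50% in these data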;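 also: plate controls were DMSO with full reaction for no effect and wells lacking NADH for full effect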
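Assay system: diaphorase enzyme from Clostridium kluyveri; Input: enzyme working solution with 0.14 U/mL diaphorase; Timing: 16 min at room temperature; Technique: resorufin fluorescence, excitation 544 nm, emission 590 nm; Benchmarks: positive control minus NADH, DMSO neutral control.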
Diaphorase act – diaphorase activation or chemical reduction counter-screen; Diaphorase/resazurin coupled assay, resorufin fluorescence, 16 min; active compounds read high; 1 = vehicle wells, 0 = NADH-free wells; activation factor at 20 µM; 190,000 tested, 0.005% active;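 active = diaphorase activity raised at least twofold by the compound at 20 µM; inactive = activation factor below 2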
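Measured by – red resorufin fluorescence at 544/590 nm excitation/emission · Test system – Clostridium kluyveri diaphorase, purified enzyme · Incubation – reaction time 16 min, room temperature · Buffer or medium – 50 mM HEPES pH 7.4 with 4.542 mM MgCl2, 0.005% Tween 20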
G6PDH CS – inhibits Leuconostoc G6PDH, flagging false hits in G6PDH-based assays | Purified L. mesenteroides G6PDH, diaphorase/resazurin coupled fluorescence, 45 min | inhibition, % at 5 µM | 200,000 tested, 0.12% active | AID 1020
DTT redox prof – compounds producing H2O2 with reducing agent – biochemical, NIH compound library profiling, artefact control for MLSCN library redox annotation, primary screen. DTT-dependent redox cycling H2O2, phenol red/HRP absorbance; 100% = 100 µM peroxide control, 0% = buffer. activation, % at 10 µM. 200,000 tested, 0.03% active;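 active = activation of at least 50% relative to the plate's high and low controls in the primary single-dose screen; inactive = activation below 50%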;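 also: compound incubated with DTT at 0.8 mM final as the reducing agent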
PfG6PD inh – PfG6PD (Plasmodium falciparum) enzyme inhibition; PfGluPho enzyme, NADPH resazurin-diaphorase fluorescence; inhibition, % at 20 µM; 350,000 tested, 0.78% active; AID 504690;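 active = inhibition reaching at least a set limit at 20 µM in the primary screen, cut at about 59% in these data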;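 also: 0% = DMSO wells with substrate and 100% = DMSO wells lacking glucose-6-phosphate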
Numbers without * were called inactive; . = not tested or not shown. Shown is part of a subset that was picked to be rich in hits. Rule as the data show it, unless noted: active = inhibition above about 50%; inactive = the rest.

SMILES | Lmaj promast | Diaph inh CS | Diaphorase act | G6PDH CS | DTT redox prof | PfG6PD inh
C[C@@H]1CN([C@@H](C)CO)C(=O)Cc2cc(NS(=O)(=O)c3cn(C)cn3)ccc2O[C@@H]1CN(C)C(=O)Nc1ccccc1 | . | . | . | . | . | 17
O=C(COC(=O)CCc1nc2ccccc2s1)NCc1ccco1 | -7 | -3 | 1 | 7 | -1 | 1
CCOc1ccc2nc(N3CCCC(C(=O)NCC4CCCO4)C3)sc2c1 (stereo not given) | . | . | . | . | . | 3
CC(C)c1ccc(N(CC(=O)NCCSC(C)(C)C)S(C)(=O)=O)cc1 | 1 | -2 | 1 | 4 | 0 | -9
O=C(OCn1ncc(Cl)c(Cl)c1=O)c1cccc(C(F)(F)F)c1 | 59* | -1 | 1 | 12 | 1 | 4
O=C(Nc1ccc(Cc2ccc(NC(=O)C3CC3)c(O)c2)cc1O)C1CC1 | 52* | 11 | 0.9 | 8 | 0 | 4
Cc1ccc(S(=O)(=O)N(C)CC(=O)Nc2nnc(CC(C)C)s2)cc1 | . | . | . | . | . | -15
Cc1ccccc1N=C/C=C1\N(C)c2ccccc2C1(C)C | 97* | 4 | 1 | -2 | 0 | 7
N#CC(C#N)=Cc1c(N2CCN(c3ccccc3)CC2)nc2ccccn2c1=O | . | . | . | . | . | 12
O=C(CSc1nnc2c3ccccc3c3ccccc3c2n1)Nc1ccccc1 | 97* | 25 | 0.8 | 43 | -5 | .
Cc1cccc(NC(=O)c2ccc([N+](=O)[O-])o2)n1 | 96* | 11 | 0.9 | -2 | -3 | 18
FC(F)Oc1ccc(NC(=S)N2CCN(Cc3ccccc3)CC2)cc1 | 80* | 8 | 0.9 | 1 | 0 | -3
O=C(c1ccc2c3c(cccc13)CC2)C1CCCN(Cc2ccncc2)C1 (stereo not given) | 97* | -2 | 1 | 8 | 0 | -5
O=C1C=CC2(O[C@H](c3ccccc3)[C@@H](c3ccccc3)O2)[C@H](Sc2ccccc2O)C1 | . | . | . | . | . | 54
O=C(NNc1ccc(O)cc1)c1ccc(Br)cc1 | 98* | 20 | 0.8 | 3 | 0 | 50
O=S(=O)(c1ccccc1)N1CCNc2ccccc21 | . | . | . | . | . | 23
CC(C)(CCc1ccccn1)C(=O)CCCc1ccccn1 | . | . | . | . | . | 0
CC[C@]12c3[nH]c4ccc(Cl)cc4c3CCN1C(=O)[C@@H](CC(=O)NCCC1=CCCCC1)C[C@@H]2C(=O)N1CCN(C(=O)c2ccco2)CC1 | . | . | . | . | . | 29
OC(CNc1ccccc1)COc1ccc(OCC(O)CNc2ccccc2)cc1 (stereo not given) | 66* | 27 | 0.7 | -3 | -3 | 8
CC(=O)N1CCc2ccc(S(=O)(=O)N3CCN(C)CC3)cc21 | 53* | 8 | 0.9 | -5 | 0 | -8
CCCCOc1ccc(Br)cc1/C(C)=N/NC1=NCCN1 | 101* | -1 | 1 | 7 | 2 | 7
Cc1cccc(NC(=S)N2CCn3cccc3C2c2cccnc2)c1 (stereo not given) | 89* | 9 | 0.9 | -7 | 0 | 13
Cc1ccc(Sc2ncnc3onc(C)c23)cc1 | 56* | 12 | 0.9 | -4 | 2 | -6
Cc1ccc(S(=O)(=O)N(C)CC(=O)N2CCN(Cc3ccccc3)CC2)cc1 | . | . | . | . | . | -1
COc1ccc(CN2CC[C@H]3C=CC[C@@H](C(=O)NCCc4ccccc4)[C@H]3C2=O)cc1OC | . | . | . | . | . | -2
Cc1noc(C)c1CCC(=O)N1CCCC(CCC(=O)NCc2ccccc2F)C1 (stereo not given) | 2 | -1 | 1 | -3 | 0 | -10
CCOc1ccc(-c2nc(S(=O)(=O)c3ccccc3)c(NCc3cccnc3)o2)cc1 | 83* | 20 | 0.8 | 5 | 0 | 7
CN=C(Nc1ccc(C)c(C)c1)SC1CC(=O)N(c2ccc(OC)cc2)C1=O (stereo not given) | 74* | 20 | 0.8 | 6 | 0 | 12
COC(=O)/C=C/c1cccc([C@H]2[C@@H]3C=CC[C@@H](C)[C@@H]3C(=O)N2Cc2ccccc2)c1 | . | . | . | . | . | 30
CCOC(=O)C1=C(C)NC(SCC(=O)OC)=C(C#N)C1c1ccc(C(=O)OC)cc1 (stereo not given) | 2 | 16 | 0.8 | 4 | 0 | 15
